Experimental data from different studies.
Each line is one published result; the experiments were not run side by side.
Cell line: PC-9
Read-out: cell growth or viability
Time: 72 h

SMILES | assay | setting | measurement | value
COc1ccc(NC(=O)Nc2ccc(-c3cn(Cc4ccc(C)cc4)nn3)cc2)cc1 | CCK-8 | 20 µM | viability | 87.1%
O=C(Nc1ccc(Cl)cc1)Nc1cccc(-c2cn(Cc3ccc(Cl)cc3)nn2)c1 | CCK-8 | 20 µM | viability | 95.4%
COc1ccc(NC(=O)Nc2cccc(-c3cn(Cc4ccc(C)cc4)nn3)c2)cc1 | CCK-8 | 50 µM | viability | 92.6%
COc1ccc(N(Cc2nc(-c3ccc(F)cc3)cs2)C(=O)CCCCCC(=O)NO)cc1 | MTT | – | IC50 | 0.73 µM
O=C(Nc1ccc(Cl)cc1)Nc1ccc(-c2cn(Cc3ccc(Br)cc3)nn2)cc1 | CCK-8 | 50 µM | viability | 80.4%
COc1ccc(NC(=O)Nc2ccc(-c3cn(Cc4ccc(Cl)cc4)nn3)cc2)cc1 | CCK-8 | 20 µM | viability | 91%
O=C(NCc1cn(Cc2ccc(Cl)cc2)nn1)Nc1ccc(Cl)cc1 | CCK-8 | 20 µM | viability | 83.2%
COc1ccc(NC(=O)Nc2ccc(-c3cn(Cc4ccc(Br)cc4)nn3)cc2)cc1 | CCK-8 | 50 µM | viability | 96.4%
COc1cccc(NC(=O)Nc2nc3cc(-c4ccc5ncn(CCN(C)C)c(=O)c5c4)ccc3s2)c1 | MTT | – | IC50 | 5.24 µM
O=C(Nc1cccc(-c2cn(Cc3ccc(Cl)cc3)nn2)c1)Nc1ccccc1Br | CCK-8 | 50 µM | viability | 107%
O=C(Nc1nc2cc(-c3ccc4ncn(Cc5ccccc5)c(=O)c4c3)ccc2s1)c1ccccc1 | MTT | – | IC50 | > 20 µM
Cc1ccccc1Cn1cc(-c2cccc(NC(=O)Nc3ccc(F)cc3)c2)nn1 | CCK-8 | 20 µM | viability | 88.9%
O=C(Nc1ccc(Cl)cc1)Nc1nc2cc(-c3ccc4ncn(CCN5CCOCC5)c(=O)c4c3)ccc2s1 | MTT | – | IC50 | > 20 µM
O=C(Nc1cccc(-c2cn(Cc3ccc(Br)cc3)nn2)c1)Nc1ccccc1Br | CCK-8 | 20 µM | viability | 128%
CCCCNC(=O)Nc1nc2cc(-c3ccc4ncn(Cc5ccccc5)c(=O)c4c3)ccc2s1 | MTT | – | IC50 | > 20 µM
O=C(NCc1cn(Cc2ccc(Cl)cc2)nn1)Nc1ccccc1Br | CCK-8 | 20 µM | viability | 94.5%
CCCn1cnc2ccc(-c3ccc4sc(NC(=O)Nc5ccc(F)cc5)nc4c3)cc2c1=O | MTT | – | IC50 | 1.51 µM
COc1ccc(N(Cc2csc(-c3ccc(C)cc3)n2)C(=O)CCCCCC(=O)NO)cc1 | MTT | – | IC50 | 0.46 µM
COc1ccc(NC(=O)NCc2cn(Cc3ccc(C)cc3)nn2)cc1 | CCK-8 | 20 µM | viability | 105%
COc1ccc(NC(=O)Nc2nc3cc(-c4ccc5ncn(CCN6CCOCC6)c(=O)c5c4)ccc3s2)cc1 | MTT | – | IC50 | > 20 µM
